Data taken from ChEMBL document CHEMBL1129041, “Design of orally active dual inhibitors of neutral endopeptidase and angiotensin-converting enzyme with long duration of action” (J Med Chem, 1996).

Target: T1, Neprilysin (Mus musculus) (UniProt Q61391)
T1 sequence (whole entry): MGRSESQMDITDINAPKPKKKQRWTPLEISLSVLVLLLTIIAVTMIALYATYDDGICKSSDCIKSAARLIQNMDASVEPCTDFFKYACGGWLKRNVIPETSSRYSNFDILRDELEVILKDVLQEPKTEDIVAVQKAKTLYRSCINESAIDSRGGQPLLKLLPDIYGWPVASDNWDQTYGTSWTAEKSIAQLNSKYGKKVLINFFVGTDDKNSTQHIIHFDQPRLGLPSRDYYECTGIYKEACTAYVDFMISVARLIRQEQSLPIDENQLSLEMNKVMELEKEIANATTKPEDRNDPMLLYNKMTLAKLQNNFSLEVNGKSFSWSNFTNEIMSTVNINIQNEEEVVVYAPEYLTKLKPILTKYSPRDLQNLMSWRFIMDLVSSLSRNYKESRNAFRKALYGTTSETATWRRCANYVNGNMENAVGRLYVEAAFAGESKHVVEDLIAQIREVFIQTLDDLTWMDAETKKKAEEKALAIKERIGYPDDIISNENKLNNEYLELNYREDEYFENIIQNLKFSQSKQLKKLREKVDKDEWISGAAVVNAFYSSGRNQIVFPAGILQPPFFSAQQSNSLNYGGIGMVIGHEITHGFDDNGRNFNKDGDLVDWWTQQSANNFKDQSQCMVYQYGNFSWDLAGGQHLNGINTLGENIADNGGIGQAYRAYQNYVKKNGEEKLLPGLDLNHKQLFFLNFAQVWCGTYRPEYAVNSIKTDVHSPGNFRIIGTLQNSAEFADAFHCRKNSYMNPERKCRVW
Assay: In vivo percent inhibition activity against kidney Neutral endopeptidase 2 hr after oral administration of a dose of 2.6 x 10e-5 mol/kg
Assay type: organism-based
In short: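 Mice given a single oral dose in 10% ethanol/10% cremophor/80% water; kidneys taken 2 h later and homogenized at 4 °C in 50 mM Tris-HCl pH 7.4. Membrane fraction (100000g) preincubated 5 min at 25 °C with bestatin and captopril, then incubated 10 min with [3H]-D-Ala2-Leu-enkephalin (2 × 10^-8 M). [3H]Tyr-D-Ala-Gly counted; blanks contained 10^-5 M retrothiorphan.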

- inhibition: 44%
Compound: Cc1ccccc1C1CC[C@@H](C(=O)O)N1C(=O)CNC(=O)[C@@H](S)Cc1ccc(O)cc1 (single isomer, unassigned)
